Activity calls are given as the source filed them. The rule behind the calls is not given here.
Tests used:
[1] = target: Mitogen-activated protein kinase 11 (Homo sapiens, UniProt Q15759); assay: Binding affinity to full length human p38beta (M1 to Q364 residues) expressed in bacterial expression system by KINOMEscan assay
[2] = system: HT-29; assay: Upregulation of p53 expression in human HT-29 cells after 48 hrs by Western blot analysis; format: functional, cell-based
[3] = system: HT-29; assay: Growth inhibition of human HT-29 cells by MTT assay; format: functional
Procedure, shortened: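 MTT viability assay: 3×10³ cells/well were pre-incubated for 24 h, then exposed to 0, 12.5, 25, 50, 100 or 200 μM for 12, 24, 48 or 72 h. MTT was added at 0.5 mg/mL final for 4 h, formazan dissolved in DMSO, and absorbance read at 570 nm. GI₅₀ was taken from growth-inhibition curves; mean ± SD of three independent experiments, each in sextuplicate.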

[4] = target: Dual specificity tyrosine-phosphorylation-regulated kinase 1B (Homo sapiens, UniProt Q9Y463); assay: Inhibition of full length human DYRK1B (M1 to S629 residues) expressed in bacterial expression system assessed as residual activity at 5 uM by KINOMEscan assay relative to control
[5] = target: Phosphatidylinositol 4,5-bisphosphate 3-kinase catalytic subunit alpha isoform (Homo sapiens, UniProt P42336); assay: Binding affinity to human PIK3CA (R108 to N1068 residues) expressed in mammalian expression system by KINOMEscan assay
[6] = system: HT-29; assay: Inhibition of colony formation in human HT-29 cells assessed as reduction in number of colonies at 25 to 75 uM treated for 48 hrs followed by compound washout and measured after 14 hrs by crystal violet staining based assay; format: functional, cell-based
[7] = organism: Homo sapiens; assay: Inhibition of PI3K/AKT signaling pathway in human SW620 cells assessed as reduction in mTOR phosphorylation up to 75 uM after 48 hrs by Western blot analysis; format: cell-based
[8] = system: Serine/threonine-protein kinase B-raf (Homo sapiens), P15056 [V600E]; assay: Inhibition of human BRAF (S429 to E741 residues) V600E mutant expressed in mammalian expression system assessed as residual activity at 5 uM by KINOMEscan assay relative to control
[9] = target: Angiopoietin-1 receptor (Homo sapiens, UniProt Q02763); assay: Inhibition of human TIE2 (N804 to T1112 residues) expressed in bacterial expression system assessed as residual activity at 5 uM by KINOMEscan assay relative to control
[10] = target: Receptor tyrosine-protein kinase erbB-2 (Homo sapiens, UniProt P04626); assay: Binding affinity to human ERBB2 (K646 to V1225 residues) expressed in mammalian expression system by KINOMEscan assay
[11] = target: T1, High affinity nerve growth factor receptor (Homo sapiens, UniProt P04629); assay: Inhibition of human TRKA (G475 to G790 residues) expressed in mammalian expression system assessed as residual activity at 5 uM by KINOMEscan assay relative to control
Target sequence in this assay (P04629 33-796 limits assumed): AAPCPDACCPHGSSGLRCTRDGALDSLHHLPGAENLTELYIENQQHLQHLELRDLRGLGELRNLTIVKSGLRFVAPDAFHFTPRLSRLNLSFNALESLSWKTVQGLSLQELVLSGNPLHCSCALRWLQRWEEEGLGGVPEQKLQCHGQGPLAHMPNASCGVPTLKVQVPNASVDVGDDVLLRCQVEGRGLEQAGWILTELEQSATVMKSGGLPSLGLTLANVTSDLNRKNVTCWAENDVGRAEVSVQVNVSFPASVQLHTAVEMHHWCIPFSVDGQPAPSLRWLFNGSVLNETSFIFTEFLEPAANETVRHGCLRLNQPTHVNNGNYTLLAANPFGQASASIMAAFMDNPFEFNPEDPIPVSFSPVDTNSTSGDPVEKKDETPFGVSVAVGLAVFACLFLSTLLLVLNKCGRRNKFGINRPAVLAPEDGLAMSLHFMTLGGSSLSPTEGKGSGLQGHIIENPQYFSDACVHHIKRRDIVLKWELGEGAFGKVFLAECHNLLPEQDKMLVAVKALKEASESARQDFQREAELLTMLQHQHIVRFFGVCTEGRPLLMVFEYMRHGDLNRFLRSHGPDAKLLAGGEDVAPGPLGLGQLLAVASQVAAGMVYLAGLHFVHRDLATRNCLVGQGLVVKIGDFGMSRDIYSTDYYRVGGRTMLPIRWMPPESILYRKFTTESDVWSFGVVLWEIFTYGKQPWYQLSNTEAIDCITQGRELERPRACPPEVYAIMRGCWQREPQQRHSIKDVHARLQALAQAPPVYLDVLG

[12] = target: Serine/threonine-protein kinase ULK2 (Homo sapiens) (UniProt Q8IYT8); assay: Inhibition of human ULK2 (M1 to S301 residues) expressed in mammalian expression system assessed as residual activity at 5 uM by KINOMEscan assay relative to control
[13] = target: Ephrin type-A receptor 2 (Homo sapiens, UniProt P29317); assay: Binding affinity to human EPHA2 (T593 to V891 residues) expressed in bacterial expression system by KINOMEscan assay
[14] = target: T2, Serine/threonine-protein kinase pim-2 (Homo sapiens, UniProt Q9P1W9); assay: Binding affinity to human PIM2 (M1 to E291 residues) expressed in bacterial expression system by KINOMEscan assay
[15] = system: HT-29; assay: Induction of apoptosis in human HT-29 cells assessed as live cells at 50 uM after 48 hrs by Annexin-V-FITC/propidium iodide staining based flow cytometry (reference value: 93.2%); format: functional
[16] = target: Vascular endothelial growth factor receptor 2 (Homo sapiens, UniProt P35968); assay: Binding affinity to human VEGFR2 (R787 to P1253 residues) expressed in mammalian expression system by KINOMEscan assay
[17] = target: MAP kinase-interacting serine/threonine-protein kinase 2 (Homo sapiens, UniProt Q9HBH9); assay: Binding affinity to human MKNK2 (G63 to S388 residues) expressed in mammalian expression system by KINOMEscan assay
[18] = system: HT-29; assay: Cell cycle arrest in human HT-29 cells assessed as increase in accumulation at G2/M-phase after 48 hrs by propidium iodide staining based flow cytometry; format: functional
[19] = target: Serine/threonine-protein kinase PLK4 (Homo sapiens, UniProt O00444); assay: Binding affinity to partial length human PLK4 (M1 to S273 residues) expressed in mammalian expression system by KINOMEscan assay
[20] = target: Macrophage colony-stimulating factor 1 receptor (Homo sapiens, UniProt P07333); assay: Inhibition of human CSF1R (I564 to S939 residues) expressed in bacterial expression system assessed as residual activity at 5 uM by KINOMEscan assay relative to control
[21] = target: T1, High affinity nerve growth factor receptor; assay: Binding affinity to human TRKA (G475 to G790 residues) expressed in mammalian expression system by KINOMEscan assay
[22] = target: T2, Serine/threonine-protein kinase pim-2; assay: Inhibition of human PIM2 (M1 to E291 residues) expressed in bacterial expression system assessed as residual activity at 5 uM by KINOMEscan assay relative to control
[23] = target: Protein kinase C epsilon type (Homo sapiens, UniProt Q02156); assay: Binding affinity to human PRKCE (A378 to P737 residues) expressed in mammalian expression system by KINOMEscan assay
[24] = target: Tyrosine-protein kinase JAK3 (Homo sapiens) (UniProt P52333); assay: Inhibition of human JAK3 JH1 catalytic domain (I781 to S1124 residues) expressed in mammalian expression system assessed as residual activity at 5 uM by KINOMEscan assay relative to control

Chain of Ephrin type-A receptor 2 (P29317 whole entry, the tested form may be a part): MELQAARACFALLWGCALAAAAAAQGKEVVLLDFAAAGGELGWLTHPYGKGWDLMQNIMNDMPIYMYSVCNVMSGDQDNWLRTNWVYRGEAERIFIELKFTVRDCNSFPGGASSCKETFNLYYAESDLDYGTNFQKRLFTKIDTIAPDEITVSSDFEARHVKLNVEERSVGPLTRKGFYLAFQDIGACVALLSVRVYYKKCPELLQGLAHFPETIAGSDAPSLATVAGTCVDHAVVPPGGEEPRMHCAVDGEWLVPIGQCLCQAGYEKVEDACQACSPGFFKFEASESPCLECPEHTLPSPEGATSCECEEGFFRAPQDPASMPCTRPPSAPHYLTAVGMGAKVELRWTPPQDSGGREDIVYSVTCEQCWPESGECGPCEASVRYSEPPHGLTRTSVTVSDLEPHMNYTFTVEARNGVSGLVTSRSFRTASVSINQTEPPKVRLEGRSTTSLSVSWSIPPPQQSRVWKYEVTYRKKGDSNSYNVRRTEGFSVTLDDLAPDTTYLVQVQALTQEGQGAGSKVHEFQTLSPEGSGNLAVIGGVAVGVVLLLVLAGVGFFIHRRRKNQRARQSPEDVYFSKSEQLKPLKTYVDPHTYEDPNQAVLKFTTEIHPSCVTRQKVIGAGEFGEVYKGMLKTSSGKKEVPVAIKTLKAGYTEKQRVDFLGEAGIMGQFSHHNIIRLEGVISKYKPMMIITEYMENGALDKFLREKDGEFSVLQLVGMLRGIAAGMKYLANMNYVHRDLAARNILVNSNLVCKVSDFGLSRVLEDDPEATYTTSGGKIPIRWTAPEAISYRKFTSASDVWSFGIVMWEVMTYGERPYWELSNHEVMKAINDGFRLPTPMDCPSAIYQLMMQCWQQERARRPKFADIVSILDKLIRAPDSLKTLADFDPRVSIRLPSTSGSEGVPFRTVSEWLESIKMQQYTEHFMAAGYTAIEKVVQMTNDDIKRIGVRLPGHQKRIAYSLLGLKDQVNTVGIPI
Chain of Vascular endothelial growth factor receptor 2 (P35968 whole entry, the tested form may be a part): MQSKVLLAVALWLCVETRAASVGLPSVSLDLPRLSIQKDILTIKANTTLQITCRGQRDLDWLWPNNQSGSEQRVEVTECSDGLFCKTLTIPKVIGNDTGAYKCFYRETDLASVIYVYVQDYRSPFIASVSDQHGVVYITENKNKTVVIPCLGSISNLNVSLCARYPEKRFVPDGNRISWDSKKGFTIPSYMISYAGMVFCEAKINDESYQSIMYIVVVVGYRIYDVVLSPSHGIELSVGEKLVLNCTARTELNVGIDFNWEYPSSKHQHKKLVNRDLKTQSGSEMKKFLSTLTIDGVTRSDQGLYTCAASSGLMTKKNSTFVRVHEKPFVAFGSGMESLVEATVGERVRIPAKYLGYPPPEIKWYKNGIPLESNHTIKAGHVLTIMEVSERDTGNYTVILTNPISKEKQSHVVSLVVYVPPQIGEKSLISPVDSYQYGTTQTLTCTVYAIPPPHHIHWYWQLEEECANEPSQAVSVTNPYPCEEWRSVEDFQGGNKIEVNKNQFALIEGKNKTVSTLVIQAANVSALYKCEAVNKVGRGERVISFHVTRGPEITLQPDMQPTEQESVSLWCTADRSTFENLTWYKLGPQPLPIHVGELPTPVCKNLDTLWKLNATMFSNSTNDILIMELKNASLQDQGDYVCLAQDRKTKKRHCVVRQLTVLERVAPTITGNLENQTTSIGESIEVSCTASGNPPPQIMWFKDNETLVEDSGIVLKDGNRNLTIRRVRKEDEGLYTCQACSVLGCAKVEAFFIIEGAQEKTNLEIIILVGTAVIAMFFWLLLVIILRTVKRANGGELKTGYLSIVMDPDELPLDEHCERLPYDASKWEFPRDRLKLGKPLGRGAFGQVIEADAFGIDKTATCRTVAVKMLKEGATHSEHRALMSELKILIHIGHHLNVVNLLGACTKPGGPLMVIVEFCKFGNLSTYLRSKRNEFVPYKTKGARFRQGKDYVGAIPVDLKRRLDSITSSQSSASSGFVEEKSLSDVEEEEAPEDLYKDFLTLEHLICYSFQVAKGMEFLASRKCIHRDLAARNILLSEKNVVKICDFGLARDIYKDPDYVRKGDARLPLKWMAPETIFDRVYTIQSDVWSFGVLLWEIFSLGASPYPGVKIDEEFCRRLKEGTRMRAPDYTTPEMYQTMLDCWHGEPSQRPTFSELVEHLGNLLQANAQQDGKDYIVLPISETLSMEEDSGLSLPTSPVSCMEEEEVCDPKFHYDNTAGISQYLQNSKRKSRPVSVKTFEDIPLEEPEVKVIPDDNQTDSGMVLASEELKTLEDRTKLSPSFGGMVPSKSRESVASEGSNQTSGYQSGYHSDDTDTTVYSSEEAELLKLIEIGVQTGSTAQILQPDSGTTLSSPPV
Chain of Serine/threonine-protein kinase PLK4 (O00444 whole entry, the tested form may be a part): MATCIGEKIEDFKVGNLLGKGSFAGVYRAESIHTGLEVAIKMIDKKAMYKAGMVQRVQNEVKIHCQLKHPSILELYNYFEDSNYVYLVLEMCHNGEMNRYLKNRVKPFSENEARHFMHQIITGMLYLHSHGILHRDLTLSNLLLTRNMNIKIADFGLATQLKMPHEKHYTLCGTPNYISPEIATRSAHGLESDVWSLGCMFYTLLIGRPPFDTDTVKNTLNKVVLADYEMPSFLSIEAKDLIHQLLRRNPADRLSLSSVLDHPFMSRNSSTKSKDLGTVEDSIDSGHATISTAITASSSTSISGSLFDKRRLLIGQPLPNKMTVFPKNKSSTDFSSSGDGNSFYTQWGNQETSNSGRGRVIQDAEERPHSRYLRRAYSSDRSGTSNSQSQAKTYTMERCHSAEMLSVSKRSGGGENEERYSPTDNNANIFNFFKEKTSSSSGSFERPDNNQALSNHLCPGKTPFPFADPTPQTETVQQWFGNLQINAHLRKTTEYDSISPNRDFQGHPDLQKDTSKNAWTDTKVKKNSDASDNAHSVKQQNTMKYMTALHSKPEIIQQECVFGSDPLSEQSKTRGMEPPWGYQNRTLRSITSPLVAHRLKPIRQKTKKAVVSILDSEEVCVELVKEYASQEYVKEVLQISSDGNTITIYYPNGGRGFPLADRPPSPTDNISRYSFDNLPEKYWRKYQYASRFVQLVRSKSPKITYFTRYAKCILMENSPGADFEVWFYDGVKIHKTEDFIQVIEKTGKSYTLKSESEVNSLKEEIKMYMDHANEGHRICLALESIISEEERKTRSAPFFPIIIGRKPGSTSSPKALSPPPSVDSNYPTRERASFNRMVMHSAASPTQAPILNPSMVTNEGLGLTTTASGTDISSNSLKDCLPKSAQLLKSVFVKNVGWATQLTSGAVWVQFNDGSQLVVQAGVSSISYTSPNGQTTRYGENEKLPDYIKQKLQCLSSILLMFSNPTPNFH
Chain of Mitogen-activated protein kinase 11 (Q15759 whole entry, the tested form may be a part): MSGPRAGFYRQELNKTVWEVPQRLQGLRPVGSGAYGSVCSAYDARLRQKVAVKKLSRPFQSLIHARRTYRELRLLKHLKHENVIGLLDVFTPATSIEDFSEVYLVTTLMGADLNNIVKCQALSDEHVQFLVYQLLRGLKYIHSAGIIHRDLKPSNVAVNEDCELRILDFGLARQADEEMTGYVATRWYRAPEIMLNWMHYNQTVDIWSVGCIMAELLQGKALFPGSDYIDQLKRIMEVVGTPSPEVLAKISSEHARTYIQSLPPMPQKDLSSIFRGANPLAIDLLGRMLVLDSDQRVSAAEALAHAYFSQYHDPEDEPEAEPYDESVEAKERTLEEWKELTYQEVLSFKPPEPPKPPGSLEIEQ
Chain of MAP kinase-interacting serine/threonine-protein kinase 2 (Q9HBH9 whole entry, the tested form may be a part): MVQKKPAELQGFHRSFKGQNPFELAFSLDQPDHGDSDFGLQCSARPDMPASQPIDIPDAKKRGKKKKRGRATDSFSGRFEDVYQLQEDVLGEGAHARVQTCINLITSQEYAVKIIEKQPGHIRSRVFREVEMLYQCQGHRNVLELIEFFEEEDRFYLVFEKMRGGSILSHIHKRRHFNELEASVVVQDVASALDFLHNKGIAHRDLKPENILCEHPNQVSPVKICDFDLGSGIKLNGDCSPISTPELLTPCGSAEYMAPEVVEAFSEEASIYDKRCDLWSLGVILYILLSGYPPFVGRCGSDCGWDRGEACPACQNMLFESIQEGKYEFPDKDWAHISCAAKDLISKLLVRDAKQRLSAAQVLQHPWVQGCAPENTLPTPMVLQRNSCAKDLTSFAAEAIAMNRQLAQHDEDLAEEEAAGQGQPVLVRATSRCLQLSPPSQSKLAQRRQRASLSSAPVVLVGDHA

## CC(C)CN(C(=O)c1cccnc1)c1c2ccccc2c(=O)n2c1[nH]c1ccccc12
[1]
  Kd: ≥ 5 µM
[2]
  Activity: Dose-dependent effect
[3]
  GI50: 24.1 µM
[4]
  Activity: 95%
[5]
  Kd: ≥ 5 µM
[6]
  inhibition: Active
[7]
  inhibition: Active
[8]
  Activity: 100%
[9]
  Activity: 88%
[10]
  Kd: ≥ 5 µM
[11]
  Activity: 84%
[12]
  Activity: 87%
[13]
  Kd: ≥ 5 µM
[14]
  Kd: ≥ 5 µM
[15]
  Activity: 80.3%
[16]
  Kd: ≥ 5 µM
[17]
  Kd: ≥ 5 µM
[18]
  Activity: Dose-dependent effect
[19]
  Kd: ≥ 5 µM
[20]
  Activity: 100%
[21]
  Kd: ≥ 5 µM
[22]
  Activity: 100%
[23]
  Kd: ≥ 5 µM
[24]
  Activity: 73%

Source: ChEMBL document CHEMBL4229410, “Facile construction of fused benzimidazole-isoquinolinones that induce cell-cycle arrest and apoptosis in colorectal cancer cells” (Bioorg Med Chem, 2018)
